Assay results as given in ChEMBL document CHEMBL1144984, “Synthesis and antibacterial activity of pyrroloaryl-substituted oxazolidinones” (2003).
Converted amounts (≈) assume the structure as drawn.

Assays:
Type in all cases: functional
Enterococcus faecium = test: Minimum inhibitory concentration against vancomycin resistant Enterococcus faecium OC 3312
Outline: (§1)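 Broth microdilution per NCCLS methods; MIC read as the lowest compound concentration inhibiting visible growth. Linezolid run as standard. Strains from a four-strain Gram-positive screening panel: S. aureus OC 2878 is methicillin-resistant, E. faecium OC 3312 is vancomycin-resistant.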

Enterococcus faecalis = test: Minimum inhibitory concentration against Enterococcus faecalis ATTCC 29212
Outline: (§2)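 Broth microdilution MIC run by National Committee for Clinical Laboratory Standards methods, with linezolid as standard. MIC is the lowest compound concentration inhibiting visible growth.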

Staphylococcus aureus [1] = test: Minimum inhibitory concentration against Staphylococcus aureus OC 4172 in precense of 50% mouse serum
Outline: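 Broth microdilution MIC against S. aureus OC 4172 (Smith, methicillin-susceptible) with 50% mouse serum in the medium, to gauge protein binding or serum inactivation. Run by NCCLS methods with linezolid as standard. MIC is the lowest concentration inhibiting visible growth.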

Staphylococcus aureus [2] = test: Minimum inhibitory concentration against methicillin resistant Staphylococcus aureus OC 2878; outline: as §1
Staphylococcus aureus [3] = test: Minimum inhibitory concentration against Staphylococcus aureus broth; outline: as §2
Mus musculus [4] = test: Effective dose of compound after oral administration in mice with Staphylococcus aureus OC4172 (Smith) was determined
Outline: (§3)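 Murine model of lethal systemic infection, with compound given orally. ED50 is the dose protecting 50% of mice from death, expressed in mg/kg/day.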

Mus musculus [5] = test: Effective dose of compound after oral administration in murine model infected with Staphylococcus aureus OC4172 (Smith) was determined; outline: as §3

SMILES	MIC (Enterococcus faecium)	MIC (Enterococcus faecalis)	MIC (Staphylococcus aureus [1])	MIC (Staphylococcus aureus [2])	MIC (Staphylococcus aureus [3])	ED50 (Mus musculus [4])	ED50 (Mus musculus [5])
CC(=O)NC[C@H]1CN(c2ccc(-n3cc4cccnc4c3)c(F)c2)C(=O)O1	1 µg/mL (≈ 2.71 µM)	1 µg/mL (≈ 2.71 µM)	2 µg/mL (≈ 5.43 µM)	0.5 µg/mL (≈ 1.36 µM)	1 µg/mL (≈ 2.71 µM)	–	–
CC(=O)NC[C@H]1CN(c2ccc(N3Cc4ccccc4C3)c(F)c2)C(=O)O1	4 µg/mL (≈ 10.8 µM)	4 µg/mL (≈ 10.8 µM)	16 µg/mL (≈ 43.3 µM)	1 µg/mL (≈ 2.71 µM)	4 µg/mL (≈ 10.8 µM)	> 80 mg/kg/day	–
CCN(Cc1ccccn1)c1ccc(N2C[C@H](CNC(C)=O)OC2=O)cc1F	> 128 µg/mL	> 128 µg/mL	> 128 µg/mL	–	> 128 µg/mL	–	–
CC(=O)NC[C@H]1CN(c2ccc(-n3cc4cncnc4c3)c(F)c2)C(=O)O1	0.5 µg/mL (≈ 1.35 µM)	1 µg/mL (≈ 2.71 µM)	2 µg/mL (≈ 5.41 µM)	1 µg/mL (≈ 2.71 µM)	1 µg/mL (≈ 2.71 µM)	–	–
CC(=O)NC[C@H]1CN(c2ccc(-n3cc4ccncc4c3)c(F)c2)C(=O)O1	0.5 µg/mL (≈ 1.36 µM)	1 µg/mL (≈ 2.71 µM)	1 µg/mL (≈ 2.71 µM)	0.5 µg/mL (≈ 1.36 µM)	0.5 µg/mL (≈ 1.36 µM)	–	–
CC(=O)NC[C@H]1CN(c2ccc(N3C(=O)c4ccncc4C3=O)c(F)c2)C(=O)O1	> 128 µg/mL	> 128 µg/mL	> 128 µg/mL	–	> 128 µg/mL	–	–
CC(=O)NC[C@H]1CN(c2ccc(N3C(=O)c4cccnc4C3=O)c(F)c2)C(=O)O1	> 128 µg/mL	> 128 µg/mL	> 128 µg/mL	–	> 128 µg/mL	–	–
CC(=O)NC[C@H]1CN(c2ccc(N3Cc4ncccc4C3=O)c(F)c2)C(=O)O1	8 µg/mL (≈ 20.8 µM)	16 µg/mL (≈ 41.6 µM)	8 µg/mL (≈ 20.8 µM)	4 µg/mL (≈ 10.4 µM)	16 µg/mL (≈ 41.6 µM)	–	–
CC(=O)NC[C@H]1CN(c2ccc(N3Cc4ccncc4C3)c(F)c2)C(=O)O1	1 µg/mL (≈ 2.7 µM)	1 µg/mL (≈ 2.7 µM)	1 µg/mL (≈ 2.7 µM)	0.5 µg/mL (≈ 1.35 µM)	1 µg/mL (≈ 2.7 µM)	–	–
CC(=O)NC[C@H]1CN(c2ccc(N3C(=O)c4ccccc4C3=O)c(F)c2)C(=O)O1	32 µg/mL (≈ 80.5 µM)	64 µg/mL (≈ 161 µM)	128 µg/mL (≈ 322 µM)	16 µg/mL (≈ 40.3 µM)	32 µg/mL (≈ 80.5 µM)	–	–
CCN(Cc1cccnc1)c1ccc(N2C[C@H](CNC(C)=O)OC2=O)cc1F	16 µg/mL (≈ 41.4 µM)	16 µg/mL (≈ 41.4 µM)	32 µg/mL (≈ 82.8 µM)	8 µg/mL (≈ 20.7 µM)	16 µg/mL (≈ 41.4 µM)	–	–
CC(=O)NC[C@H]1CN(c2ccc(N3Cc4cccnc4C3=O)c(F)c2)C(=O)O1	8 µg/mL (≈ 20.8 µM)	32 µg/mL (≈ 83.3 µM)	8 µg/mL (≈ 20.8 µM)	8 µg/mL (≈ 20.8 µM)	8 µg/mL (≈ 20.8 µM)	–	–
CC(=O)NC[C@H]1CN(c2ccc(N3Cc4ccccc4C3=O)c(F)c2)C(=O)O1	8 µg/mL (≈ 20.9 µM)	8 µg/mL (≈ 20.9 µM)	16 µg/mL (≈ 41.7 µM)	4 µg/mL (≈ 10.4 µM)	4 µg/mL (≈ 10.4 µM)	–	–
CC(=O)NC[C@H]1CN(c2ccc(N3Cc4cccnc4C3)c(F)c2)C(=O)O1	0.5 µg/mL (≈ 1.35 µM)	0.5 µg/mL (≈ 1.35 µM)	1 µg/mL (≈ 2.7 µM)	0.25 µg/mL (≈ 0.675 µM)	0.5 µg/mL (≈ 1.35 µM)	–	–
CC(=O)NC[C@H]1CN(c2ccc(N3Cc4cncnc4C3)c(F)c2)C(=O)O1	1 µg/mL (≈ 2.69 µM)	2 µg/mL (≈ 5.39 µM)	2 µg/mL (≈ 5.39 µM)	1 µg/mL (≈ 2.69 µM)	1 µg/mL (≈ 2.69 µM)	–	–
CC(=O)NC[C@H]1CN(c2ccc(N3CCOCC3)c(F)c2)C(=O)O1 [LINEZOLID]	2 µg/mL (≈ 5.93 µM)	–	–	1 µg/mL (≈ 2.96 µM)	–	–	8 mg/kg/day
